Experimental data published in ChEMBL document CHEMBL1135739, “Radiolabeled amino acids for tumor imaging with PET: radiosynthesis and biological evaluation of 2-amino-3-[18F]fluoro-2-methylpropanoic acid and 3-[18F]fluoro-2-methyl-2-(methylamino)propanoic acid” (J Med Chem, 2002).

Assays:
Rattus norvegicus [1] = organism: Rattus norvegicus; assay: Radioactivity distribution in kidney of normal fischer rat after injection of [18F]fluoro-2-methylpropanoic acid after 120 min.; assay type: ADME, organism-based; conditions: in vivo, 2 h
Method in brief: (§1)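 Normal male Fischer 344 rats (200–250 g), anesthetized with i.m. ketamine:xylazine (1:1), got ~85 μCi of tracer in 0.3 mL sterile water i.v. via tail-vein catheter. Groups of four were killed at 5, 30, 60 or 120 min. Tissues were weighed and gamma-counted against dose standards, and counts were decay-corrected to %ID/g. Results are mean ± standard error (n = 4), compared by one-way ANOVA.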

Rattus norvegicus [2] = organism: Rattus norvegicus; assay: Radioactivity distribution in kidney of normal fischer rat after injection of [18F]fluoro-2-methylpropanoic acid after 60 min.; assay type: ADME, organism-based; conditions: in vivo, 1 h
Method in brief: (§2)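 Male Fischer 344 rats (200–250 g), fed ad libitum, anesthetized with intramuscular ketamine:xylazine (1:1, 0.1 mL/100 g). About 85 μCi tracer in 0.3 mL sterile water was given by tail-vein catheter. Groups of four were killed at 5, 30, 60 or 120 min. Tissues were weighed and gamma-counted against dose standards, decay-corrected, and expressed as %ID/g (mean ± standard error).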

Rattus norvegicus [3] = organism: Rattus norvegicus; assay: Radioactivity distribution in blood of normal fischer rat after injection of [18F]fluoro-2-methylpropanoic acid after 120 min.; assay type: ADME, organism-based; conditions: in vivo, 2 h; method in brief: as §1
Rattus norvegicus [4] = organism: Rattus norvegicus; assay: Radioactivity distribution in blood of normal fischer rat after injection of [18F]fluoro-2-methylpropanoic acid after 30 min.; assay type: ADME, organism-based; conditions: in vivo, 0.5 h; method in brief: as §1
Rattus norvegicus [5] = organism: Rattus norvegicus; assay: Radioactivity distribution in brain of normal fischer rat after injection of [18F]fluoro-2-methylpropanoic acid after 30 min.; assay type: ADME, organism-based; conditions: in vivo, 0.5 h; method in brief: as §1
Rattus norvegicus [6] = organism: Rattus norvegicus; assay: Radioactivity distribution in spleen of normal fischer rat after injection of [18F]fluoro-2-methylpropanoic acid after 5 min.; assay type: ADME, organism-based; conditions: in vivo
Method in brief: (§3)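 Male Fischer 344 rats (200–250 g), fed ad libitum, under intramuscular ketamine:xylazine anesthesia, got ~85 μCi radiotracer in 0.3 mL sterile water by tail-vein catheter. Groups of four were killed at 5, 30, 60 or 120 min. Dissected tissues were weighed and gamma-counted with dose standards. Counts were decay-corrected and given as %ID/g, mean ± standard error. Tissues were compared by one-way ANOVA.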

Rattus norvegicus [7] = organism: Rattus norvegicus; assay: Radioactivity distribution in spleen of tumor-bearing fischer rat after injection of [18F]fluoro-2-methylpropanoic acid after 60 min; assay type: ADME, organism-based; conditions: in vivo, 1 h
Method in brief: (§4)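 Male Fischer rats had 4×10^4 9L gliosarcoma cells implanted stereotactically into the brain, 3 mm right of midline, 1 mm anterior to bregma, 5 mm deep. They were used 17–19 days later. Awake, restrained rats got ~35 μCi in 0.3 mL sterile water by tail vein and were killed at 5, 60 or 120 min. Tissues, tumor and contralateral brain were gamma-counted, decay-corrected, as %ID/g, mean ± SE, n = 4–5.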

Rattus norvegicus [8] = organism: Rattus norvegicus; assay: Radioactivity distribution in pancreas of tumor-bearing fischer rat after injection of [18F]-fluoro-2-methylpropanoic acid after 60 min; assay type: ADME, organism-based; conditions: in vivo, 1 h
Method in brief: (§5)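 Male Fischer 344 rats carried intracranial 9L gliosarcoma, stereotactically implanted (4×10^4 cells) and used 17–19 days later. Awake, restrained animals received about 35 μCi tracer in 0.3 mL sterile water via the tail vein and were killed at 5, 60 or 120 min (n = 4–5). Tissues were weighed, gamma-counted, decay-corrected and reported as %ID/g ± standard error.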

Rattus norvegicus [9] = organism: Rattus norvegicus; assay: Radioactivity distribution in testis of normal fischer rat after injection of [18F]fluoro-2-methylpropanoic acid after 5 min.; assay type: ADME, organism-based; conditions: in vivo; method in brief: as §3
Rattus norvegicus [10] = organism: Rattus norvegicus; assay: Radioactivity distribution in lung of normal fischer rat after injection of [18F]fluoro-2-methylpropanoic acid after 30 min.; assay type: ADME, organism-based; conditions: in vivo, 0.5 h; method in brief: as §2
Rattus norvegicus [11] = organism: Rattus norvegicus; assay: Radioactivity distribution in lung of normal fischer rat after injection of [18F]-fluoro-2-methylpropanoic acid after 60 min.; assay type: ADME, organism-based; conditions: in vivo, 1 h; method in brief: as §2
Rattus norvegicus [12] = organism: Rattus norvegicus; assay: Radioactivity distribution in lung of tumor-bearing fischer rat after injection of [18F]-fluoro-2-methylpropanoic acid after 120 min; assay type: ADME, organism-based; conditions: in vivo, 2 h; method in brief: as §5
Rattus norvegicus [13] = organism: Rattus norvegicus; assay: Radioactivity distribution in testis of tumor-bearing fischer rat after injection of [18F]fluoro-2-methylpropanoic acid after 120 min; assay type: ADME, organism-based; conditions: in vivo, 2 h; method in brief: as §4
Rattus norvegicus [14] = organism: Rattus norvegicus; assay: Radioactivity distribution in testis of tumor-bearing fischer rat after injection of [18F]fluoro-2-methylpropanoic acid after 5 min; assay type: ADME, organism-based; conditions: in vivo; method in brief: as §4
Rattus norvegicus [15] = organism: Rattus norvegicus; assay: Radioactivity distribution in pancreas of normal fischer rat after injection of [18F]fluoro-2-methylpropanoic acid after 30 min.; assay type: ADME, organism-based; conditions: in vivo, 0.5 h; method in brief: as §2
Rattus norvegicus [16] = organism: Rattus norvegicus; assay: Radioactivity distribution in pancreas of normal fischer rat after injection of [18F]fluoro-2-methylpropanoic acid after 60 min.; assay type: ADME, organism-based; conditions: in vivo, 1 h; method in brief: as §2
Rattus norvegicus [17] = organism: Rattus norvegicus; assay: Radioactivity distribution in muscle of normal fischer rat after injection of [18F]-fluoro-2-methylpropanoic acid after 5 min.; assay type: ADME, organism-based, Muscle tissue; conditions: in vivo; method in brief: as §2
Rattus norvegicus [18] = organism: Rattus norvegicus; assay: Radioactivity distribution in bone of normal fischer rat after injection of [18F]-fluoro-2-methylpropanoic acid after 30 min.; assay type: ADME, organism-based, Bone element; conditions: in vivo, 0.5 h; method in brief: as §1
Rattus norvegicus [19] = organism: Rattus norvegicus; assay: Radioactivity distribution in bone of normal fischer rat after injection of [18F]fluoro-2-methylpropanoic acid after 5 min.; assay type: ADME, organism-based, Bone element; conditions: in vivo; method in brief: as §1
Rattus norvegicus [20] = organism: Rattus norvegicus; assay: Radioactivity distribution in bone of tumor-bearing fischer rat after injection of [18F]fluoro-2-methylpropanoic acid after 120 min; assay type: ADME, organism-based, Bone element; conditions: in vivo, 2 h
Method in brief: (§6)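 Male Fischer 344 rats carried intracranial 9L gliosarcoma, implanted stereotactically (4×10^4 cells) and used 17–19 days later. Awake restrained rats got ~35 μCi of tracer in 0.3 mL sterile water by tail-vein injection and were killed at 5, 60 or 120 min. Tissues were weighed and gamma-counted, and counts were decay-corrected to %ID/g. Results are mean ± standard error; n = 4 at 5 and 120 min, n = 5 at 60 min.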

Rattus norvegicus [21] = organism: Rattus norvegicus; assay: Radioactivity distribution in bone of tumor-bearing fischer rat after injection of [18F]fluoro-2-methylpropanoic acid after 5 min; assay type: ADME, organism-based, Bone element; conditions: in vivo; method in brief: as §6
Rattus norvegicus [22] = organism: Rattus norvegicus; assay: Radioactivity distribution in heart of normal fischer rat after injection of [18F]-fluoro-2-methylpropanoic acid after 60 min.; assay type: ADME, organism-based; conditions: in vivo, 1 h; method in brief: as §1
Rattus norvegicus [23] = organism: Rattus norvegicus; assay: Radioactivity distribution in blood of normal fischer rat after injection of [18F]fluoro-2-methylpropanoic acid after 5 min.; assay type: ADME, organism-based; conditions: in vivo; method in brief: as §1
Rattus norvegicus [24] = organism: Rattus norvegicus; assay: Radioactivity distribution in blood of normal fischer rat after injection of [18F]fluoro-2-methylpropanoic acid after 60 min.; assay type: ADME, organism-based; conditions: in vivo, 1 h; method in brief: as §1
Rattus norvegicus [25] = organism: Rattus norvegicus; assay: Radioactivity distribution in blood of tumor-bearing fischer rat after injection of [18F]fluoro-2-methylpropanoic acid after 5 min; assay type: ADME, organism-based; conditions: in vivo; method in brief: as §6
Rattus norvegicus [26] = organism: Rattus norvegicus; assay: Radioactivity distribution in blood of tumor-bearing fischer rat after injection of [18F]fluoro-2-methylpropanoic acid after 60 min; assay type: ADME, organism-based; conditions: in vivo, 1 h; method in brief: as §6
Rattus norvegicus [27] = organism: Rattus norvegicus; assay: Radioactivity distribution in heart of tumor-bearing fischer rat after injection of [18F]fluoro-2-methylpropanoic acid after 60 min; assay type: ADME, organism-based; conditions: in vivo, 1 h; method in brief: as §6
Rattus norvegicus [28] = organism: Rattus norvegicus; assay: Radioactivity distribution in spleen of normal fischer rat after injection of [18F]fluoro-2-methylpropanoic acid after 30 min.; assay type: ADME, organism-based; conditions: in vivo, 0.5 h; method in brief: as §3
Rattus norvegicus [29] = organism: Rattus norvegicus; assay: Radioactivity distribution in liver of normal fischer rat after injection of [18F]-fluoro-2-methylpropanoic acid after 120 min.; assay type: ADME, organism-based; conditions: in vivo, 2 h; method in brief: as §2
Rattus norvegicus [30] = organism: Rattus norvegicus; assay: Radioactivity distribution in liver of tumor-bearing fischer rat after injection of [18F]fluoro-2-methylpropanoic acid after 120 min; assay type: ADME, organism-based; conditions: in vivo, 2 h; method in brief: as §5
Rattus norvegicus [31] = organism: Rattus norvegicus; assay: Radioactivity distribution in liver of tumor-bearing fischer rat after injection of [18F]fluoro-2-methylpropanoic acid after 5 min; assay type: ADME, organism-based; conditions: in vivo; method in brief: as §5
Rattus norvegicus [32] = organism: Rattus norvegicus; assay: Radioactivity distribution in brain of tumor-bearing fischer rat after injection of [18F]fluoro-2-methylpropanoic acid after 5 min; assay type: ADME, organism-based; conditions: in vivo; method in brief: as §6
Rattus norvegicus [33] = organism: Rattus norvegicus; assay: Radioactivity distribution in brain of tumor-bearing fischer rat after injection of [18F]fluoro-2-methylpropanoic acid after 60 min; assay type: ADME, organism-based; conditions: in vivo, 1 h; method in brief: as §6
Rattus norvegicus [34] = organism: Rattus norvegicus; assay: Radioactivity distribution in blood of tumor-bearing fischer rat after injection of [18F]fluoro-2-methylpropanoic acid after 120 min; assay type: ADME, organism-based; conditions: in vivo, 2 h; method in brief: as §6

**Q.** Which ID/g (Rattus norvegicus [1]) does the source give for `CC(N)(C[18F])C(=O)O.Cl` (centres undefined) here?
**A.** The ID/g was 2.97%.

**Q.** What about the ID/g (Rattus norvegicus [2]) of the same molecule?
**A.** Its ID/g is 4.74%.

**Q.** What about the ID/g (Rattus norvegicus [3]) of the same molecule?
**A.** Its ID/g is 0.15%.

**Q.** And the ID/g (Rattus norvegicus [4])?
**A.** Its ID/g is 0.25%.

**Q.** What about the ID/g (Rattus norvegicus [5]) of the same molecule?
**A.** Its ID/g is 0.05%.

**Q.** And the ID/g (Rattus norvegicus [6])?
**A.** Its ID/g is 0.83%.

**Q.** And the ID/g (Rattus norvegicus [7])?
**A.** Its ID/g is 0.55%.

**Q.** And the ID/g (Rattus norvegicus [8])?
**A.** Its ID/g is 2.86%.

**Q.** What about the ID/g (Rattus norvegicus [9]) of the same molecule?
**A.** Its ID/g is 0.17%.

**Q.** And the ID/g (Rattus norvegicus [10])?
**A.** The ID/g was 0.54%.

**Q.** And the ID/g (Rattus norvegicus [11])?
**A.** The ID/g was 0.44%.

**Q.** What about the ID/g (Rattus norvegicus [12]) of the same molecule?
**A.** The ID/g was 0.24%.

**Q.** What about the ID/g (Rattus norvegicus [13]) of the same molecule?
**A.** The ID/g was 0.11%.

**Q.** What about the ID/g (Rattus norvegicus [14]) of the same molecule?
**A.** Its ID/g is 0.22%.

**Q.** And the ID/g (Rattus norvegicus [15])?
**A.** Its ID/g is 2.93%.

**Q.** What about the ID/g (Rattus norvegicus [16]) of the same molecule?
**A.** The ID/g was 2.95%.

**Q.** What about the ID/g (Rattus norvegicus [17]) of the same molecule?
**A.** Its ID/g is 0.22%.

**Q.** And the ID/g (Rattus norvegicus [18])?
**A.** Its ID/g is 0.22%.

**Q.** What about the ID/g (Rattus norvegicus [19]) of the same molecule?
**A.** The ID/g was 0.27%.

**Q.** And the ID/g (Rattus norvegicus [20])?
**A.** The ID/g was 0.16%.

**Q.** And the ID/g (Rattus norvegicus [21])?
**A.** Its ID/g is 0.38%.

**Q.** What about the ID/g (Rattus norvegicus [22]) of the same molecule?
**A.** The ID/g was 0.28%.

**Q.** And the ID/g (Rattus norvegicus [23])?
**A.** Its ID/g is 0.53%.

**Q.** What about the ID/g (Rattus norvegicus [24]) of the same molecule?
**A.** Its ID/g is 0.22%.

**Q.** What about the ID/g (Rattus norvegicus [25]) of the same molecule?
**A.** Its ID/g is 0.72%.

**Q.** What about the ID/g (Rattus norvegicus [26]) of the same molecule?
**A.** Its ID/g is 0.26%.

**Q.** And the ID/g (Rattus norvegicus [27])?
**A.** The ID/g was 0.33%.

**Q.** What about the ID/g (Rattus norvegicus [28]) of the same molecule?
**A.** Its ID/g is 0.54%.

**Q.** What about the ID/g (Rattus norvegicus [29]) of the same molecule?
**A.** Its ID/g is 0.48%.

**Q.** What about the ID/g (Rattus norvegicus [30]) of the same molecule?
**A.** The ID/g was 0.25%.

**Q.** And the ID/g (Rattus norvegicus [31])?
**A.** Its ID/g is 0.77%.

**Q.** What about the ID/g (Rattus norvegicus [32]) of the same molecule?
**A.** The ID/g was 0.035%.

**Q.** And the ID/g (Rattus norvegicus [33])?
**A.** The ID/g was 0.054%.

**Q.** And the ID/g (Rattus norvegicus [34])?
**A.** The ID/g was 0.16%.
